In ChEMBL document CHEMBL4665862, “Synthesis and biological activity of C-7, C-9 and C-10 modified taxane analogues from 1-deoxybaccatin VI” (Bioorg Med Chem, 2020):

Assays:
A549 = assay: Cytotoxicity against human A549 cells assessed as reduction in cell viability incubated for 72 hrs by CCK-8 assay; format: functional, cell-based; conditions: A549, 72 h
How it was run: (§1)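 Exponentially growing human tumour cells were exposed for 72 h to compounds formulated in DMSO solution. Cell survival was read by the CCK-8 method, and IC50 values were taken from the dose–response curves.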

[1] = Cytotoxicity against human drug-resistant A549/T cells assessed as reduction in cell viability incubated for 72 hrs by CCK-8 assay; format: functional, cell-based; conditions: A549, 72 h; how it was run: as §1
MDA-MB-231 = assay: Cytotoxicity against human MDA-MB-231 cells assessed as reduction in cell viability incubated for 72 hrs by CCK-8 assay; format: functional, cell-based; conditions: MDA-MB-231, 72 h; how it was run: as §1
[2] = Potency index, ratio of paclitaxel IC50 to compound IC50 for cytotoxicity against drug-resistant human A549/T cells assessed as reduction in cell viability incubated for 72 hrs by CCK-8 assay; format: functional

Structure (SMILES) | IC50 (A549) [nM] | IC50 [1] [nM] | IC50 (MDA-MB-231) [nM] | Ratio [2]
CC(=O)O[C@H]1C[C@H]2OC[C@@]2(OC(C)=O)[C@H]2[C@H](OC(=O)c3ccccc3)C3C[C@H](OC(=O)[C@H](O)[C@@H](NC(=O)c4ccc(F)cc4)c4ccccc4)C(C)=C([C@H]4OC(=O)O[C@@H]4[C@]12C)C3(C)C (some centres undefined) | 133 | 1030 | 209 | –
COc1cccc(C(=O)N[C@@H](c2ccccc2)[C@@H](O)C(=O)O[C@H]2CC3[C@@H](OC(=O)c4ccccc4)[C@@H]4[C@]5(OC(C)=O)CO[C@@H]5C[C@H](OC(C)=O)[C@@]4(C)[C@H]4OC(=O)O[C@@H]4C(=C2C)C3(C)C)c1 (some centres undefined) | 69 | 3020 | 68 | –
CC(=O)O[C@H]1C[C@H]2OC[C@@]2(OC(C)=O)[C@H]2[C@H](OC(=O)c3ccccc3)C3C[C@H](OC(=O)[C@H](O)[C@@H](NC(=O)c4ccc(C)cc4)c4ccccc4)C(C)=C([C@H]4OC(=O)O[C@@H]4[C@]12C)C3(C)C (some centres undefined) | 62 | 229 | 119 | 7
CC(=O)O[C@H]1C[C@H]2OC[C@@]2(OC(C)=O)[C@H]2[C@H](OC(=O)c3ccccc3)C3C[C@H](OC(=O)[C@H](O)[C@@H](NC(=O)c4ccc(F)c(F)c4)c4ccccc4)C(C)=C([C@H]4OC(=O)O[C@@H]4[C@]12C)C3(C)C (some centres undefined) | 408 | 2880 | 1950 | –
CC(=O)O[C@H]1C[C@H]2OC[C@@]2(OC(C)=O)[C@H]2[C@H](OC(=O)c3ccccc3)C3C[C@H](OC(=O)[C@H](O)[C@@H](NC(=O)c4ccccc4)c4ccccc4)C(C)=C([C@H]4OC(=O)O[C@@H]4[C@]12C)C3(C)C (some centres undefined) | 22 | 229 | 124 | 7
CC(=O)O[C@H]1C[C@H]2OC[C@@]2(OC(C)=O)[C@H]2[C@H](OC(=O)c3ccccc3)C3C[C@H](OC(=O)[C@H](O)[C@@H](NC(=O)c4ccccc4F)c4ccccc4)C(C)=C([C@H]4OC(=O)O[C@@H]4[C@]12C)C3(C)C (some centres undefined) | 115 | 4900 | 182 | –
CC(=O)O[C@H]1C[C@H]2OC[C@@]2(OC(C)=O)[C@H]2[C@H](OC(=O)c3ccccc3)C3C[C@H](OC(=O)[C@H](O)[C@@H](NC(=O)c4cccc(Br)c4)c4ccccc4)C(C)=C([C@H]4OC(=O)O[C@@H]4[C@]12C)C3(C)C (some centres undefined) | 329 | 2880 | 2020 | –
CC(=O)O[C@H]1C(=O)[C@@]2(C)[C@H]([C@H](OC(=O)c3ccccc3)[C@]3(O)C[C@H](OC(=O)[C@H](O)[C@@H](NC(=O)c4ccccc4)c4ccccc4)C(C)=C1C3(C)C)[C@]1(OC(C)=O)CO[C@@H]1C[C@@H]2O [PACLITAXEL] | 13 | 1580 | 20 | –
CC(=O)O[C@H]1C[C@H]2OC[C@@]2(OC(C)=O)[C@H]2[C@H](OC(=O)c3ccccc3)C3C[C@H](OC(=O)[C@H](O)[C@@H](NC(=O)c4cccc(F)c4)c4ccccc4)C(C)=C([C@H]4OC(=O)O[C@@H]4[C@]12C)C3(C)C (some centres undefined) | 68 | 2340 | 183 | –
